Structures can show the parent of a compound that is named as a salt.
What was measured:
[1] = Screening solubility of sorafenib in oils, surfactants and cosolvents; type: physicochemical; details: 37 °C, thermodynamic from solid
[2] = test system: Caco-2 cells monolayer; test: In vitro transport across the Caco-2 cells monolayer; type: in vitro ADME; details: 80 μg/mL equivalent drug, up to 240 min
Summary of the method: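 Caco-2 cells in RPMI with 10% FBS and 1% penicillin/streptomycin (37 °C, 5% CO2) seeded at 10 × 10⁴ cells/insert on Geltrex-coated 0.3 μm polycarbonate inserts, fed every 2 days for 21 days. Only monolayers with TEER > 300 Ω·cm² were used. Test compound was dispersed in medium and applied apically. Basolateral samples at 30–240 min were replaced with warm medium. Three inserts per time point; HPLC.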

CNC(=O)c1cc(Oc2ccc(NC(=O)Nc3ccc(Cl)c(C(F)(F)F)c3)cc2)ccn1 [sorafenib, Sorafenib tosylate]
solubility at 24 h ([1]; capmul MCM (oil), oil or lipid): 5.16 ± 0.8 mg/mL | solubility at 24 h ([1]; captex 355 (oil), oil or lipid): 0.0428 ± 0.0076 mg/mL | solubility at 24 h ([1]; carpyol 90 (oil), oil or lipid): 0.279 ± 0.0065 mg/mL | solubility at 24 h ([1]; corn oil, oil or lipid): 0.053 ± 0.0137 mg/mL | solubility at 24 h ([1]; ethanol (cosolvent), organic solvent or mixture): 5.8 ± 0.8 mg/mL | solubility at 24 h ([1]; isopropyl myristate (oil), oil or lipid): 0.0379 ± 0.0072 mg/mL | solubility at 24 h ([1]; labrafil M 1944 CS (oil), oil or lipid): 0.35 ± 0.05 mg/mL | solubility at 24 h ([1]; labrafil M 2125 CS (oil), oil or lipid): 0.279 ± 0.0449 mg/mL | solubility at 24 h ([1]; lauroglycol (oil), oil or lipid): 0.298 ± 0.184 mg/mL | solubility at 24 h ([1]; mineral oil, oil or lipid): 0.0476 ± 0.0252 mg/mL | solubility at 24 h ([1]; olive oil, oil or lipid): 0.035 ± 0.0006 mg/mL | solubility at 24 h ([1]; peceol (oil), oil or lipid): 0.9 ± 0.5 mg/mL | solubility at 24 h ([1]; soybean oil, oil or lipid): 0.064 ± 0.0493 mg/mL | solubility at 24 h ([1]; triacetin (oil), oil or lipid): 0.113 ± 0.0625 mg/mL | Penetration of sorafenib across the monolayer, apical to basolateral [2]: absolutely no penetration
